Experimental data from PubChem BioAssay AID602285 (Broad Institute, 2012).
Active and inactive are the calls of the source.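 How the source made its calls: active means AC50 at or below twice the top valid dose for that sample, with falling signal; inconclusive means flat curve with inhibition of 30 to 70%, or poor fit; inactive means activity in the wrong direction, plus the rest.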

These compounds were tested against Scavenger receptor class B member 1 (Mus musculus) (UniProt Q61009) (assay: SR-BI mediated DiI-HDL lipid uptake blockers – ldlA[mSR-BI] CHO cells, fluorescence plate reader, dry powder, set 8, dose response (AID 602285)). Settings: 3 h.
In short: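 Reagent: DiI-labelled HDL, 10 µg protein/mL / System: ldlA[mSR-BI] cells, LDL receptor-deficient CHO line overexpressing murine SR-BI / Times: overnight cell plating, then 3 h compound and DiI-HDL exposure at 37 °C / Dosing: pin-transferred compounds, dose series / Detection: Washed-cell DiI fluorescence, ex 550/em 595 nm / Buffer or medium: Ham's F12, fatty acid-free BSA, HEPES pH 7.4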

Sequence of Scavenger receptor class B member 1 (Mus musculus) (Q61009 whole entry, looked up): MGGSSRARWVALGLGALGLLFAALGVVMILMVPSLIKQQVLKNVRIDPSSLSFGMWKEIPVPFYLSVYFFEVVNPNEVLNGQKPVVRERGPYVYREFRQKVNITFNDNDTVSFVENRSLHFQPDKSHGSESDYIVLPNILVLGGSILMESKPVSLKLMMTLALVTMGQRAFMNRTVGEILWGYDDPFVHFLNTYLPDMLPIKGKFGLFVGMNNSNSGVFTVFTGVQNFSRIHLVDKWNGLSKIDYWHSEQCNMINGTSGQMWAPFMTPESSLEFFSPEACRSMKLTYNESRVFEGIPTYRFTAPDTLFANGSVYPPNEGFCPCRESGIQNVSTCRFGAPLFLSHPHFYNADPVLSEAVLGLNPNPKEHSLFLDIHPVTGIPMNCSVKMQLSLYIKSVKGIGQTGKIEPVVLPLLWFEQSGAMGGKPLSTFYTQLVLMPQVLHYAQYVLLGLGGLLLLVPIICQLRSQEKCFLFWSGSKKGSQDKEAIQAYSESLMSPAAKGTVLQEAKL

Row | SMILES | AC50 [µM]
1 | C[C@@H]1CN([C@H](C)CO)C(=O)c2cc(NC(=O)Cc3cn(C)c4ccccc34)ccc2O[C@H]1CN(C)Cc1ccc(C(=O)Nc2ccccc2N)cc1 | 1.72
2 | Cc1noc(C)c1S(=O)(=O)Nc1ccc2c(c1)C(=O)N([C@H](C)CO)C[C@@H](C)[C@H](CN(C)S(=O)(=O)c1ccc(Cl)cc1)O2 | 0.297
3 | C[C@@H]1CN([C@H](C)CO)C(=O)c2cc(NC(=O)CCC(F)(F)F)ccc2O[C@H]1CN(C)S(=O)(=O)c1ccc(Cl)cc1 | 0.258
4 | C[C@@H]1CN([C@H](C)CO)C(=O)c2cc(NC(=O)Cc3cn(C)c4ccccc34)ccc2O[C@H]1CN(C)C(=O)Nc1ccc(F)cc1 | 1.56
5 | C[C@@H]1CN([C@H](C)CO)C(=O)c2cc(NC(=O)C3CC3)ccc2O[C@H]1CN(C)S(=O)(=O)c1ccc(Cl)cc1 | 2.06
6 | C[C@@H]1CN([C@H](C)CO)C(=O)c2cc(NC(=O)CCN3CCOCC3)ccc2O[C@H]1CN(C)S(=O)(=O)c1ccc(Cl)cc1 | 4.95
7 | C[C@@H]1CN([C@H](C)CO)C(=O)c2cc(NS(=O)(=O)c3ccccc3)ccc2O[C@H]1CN(C)S(=O)(=O)c1ccc(Cl)cc1 | 3.16
8 | COc1ccc(-c2nnn(CC(=O)N(C3CCCCC3)C(C)C(=O)NC3CCCCC3)n2)cc1OC (stereo unspecified) | 0.2
9 | COc1ccc(NC(=O)N(C)C[C@@H]2Oc3ccc(NC(=O)Cc4cn(C)c5ccccc45)cc3C(=O)N([C@H](C)CO)C[C@H]2C)cc1 | 1.75
10 | C[C@@H]1CN([C@H](C)CO)C(=O)c2cc(NS(=O)(=O)c3cccs3)ccc2O[C@H]1CN(C)S(=O)(=O)c1ccc(Cl)cc1 | 3.77
11 | C[C@@H]1CN([C@H](C)CO)C(=O)c2cc(NC(=O)Cn3cnnn3)ccc2O[C@H]1CN(C)S(=O)(=O)c1ccc(Cl)cc1 | 10.3
12 | C[C@@H]1CN([C@H](C)CO)C(=O)c2cc(NC(=O)Cc3cn(C)c4ccccc34)ccc2O[C@H]1CN(C)Cc1ccc(C(F)(F)F)cc1 | 0.653
13 | COCC(=O)N1CCc2cc(-c3csc(NC(=O)c4cc(OC)cc(OC)c4)n3)ccc21 | < 0.015

The remaining lines, values ahead:

Row | AC50 [µM] | SMILES
14 | 0.912 | C[C@@H]1CN([C@@H](C)CO)C(=O)c2cc(NC(=O)Cc3cn(C)c4ccccc34)ccc2O[C@H]1CN(C)S(=O)(=O)c1ccc(Cl)cc1
15 | 1.3 | C[C@@H]1CN([C@H](C)CO)C(=O)c2cc(NC(=O)Cc3cn(C)c4ccccc34)ccc2O[C@H]1CN(C)Cc1ccncc1
16 | 11.8 | C[C@@H]1CN([C@H](C)CO)C(=O)c2cc(NC(=O)Cc3cn(C)c4ccccc34)ccc2O[C@H]1CN(C)Cc1ccc(C(=O)O)cc1
17 | 2.55 | COc1ccc(CN(C)C[C@@H]2Oc3ccc(NC(=O)Cc4cn(C)c5ccccc45)cc3C(=O)N([C@H](C)CO)C[C@H]2C)cc1
18 | 1.11 | C[C@@H]1CN([C@H](C)CO)C(=O)c2cc(NC(=O)Cc3cn(C)c4ccccc34)ccc2O[C@H]1CN(C)S(=O)(=O)c1ccc(F)cc1
19 | 2.36 | C[C@@H]1CN([C@H](C)CO)C(=O)c2cc(NC(=O)Cc3cn(C)c4ccccc34)ccc2O[C@H]1CN(C)S(=O)(=O)c1cccs1

Same assay, conditions: 3 h, at 11 µM (top of the series)

Row | activity change, negative = inhibition | SMILES
20 | inactive | C[C@@H]1CN([C@H](C)CO)C(=O)c2cc(NC(=O)Cc3cn(C)c4ccccc34)ccc2O[C@H]1CN(C)Cc1ccc(Cl)c(Cl)c1
21 | inactive | C[C@@H]1CN([C@H](C)CN)C(=O)c2cc(NC(=O)Cc3cn(C)c4ccccc34)ccc2O[C@H]1CN(C)S(=O)(=O)c1ccc(Cl)cc1

Same assay, conditions: 3 h, at 35 µM (top of the series)

Row | activity change, negative = inhibition | SMILES
22 | inactive | CNC[C@@H]1OCCCC[C@@H](C)Oc2ccc(NS(=O)(=O)c3ccc(Cl)cc3)cc2C(=O)N([C@H](C)CO)C[C@H]1C
23 | inactive | Cc1noc(C)c1S(=O)(=O)N(C)C[C@H]1Oc2c(NC(=O)c3nc4ccccc4s3)cccc2C(=O)N([C@H](C)CO)C[C@H]1C
24 | inactive | CO[C@@H]1CN(C)C(=O)c2ccc(NC(=O)C3CC3)cc2OC[C@@H](C)N(Cc2ccncc2)C[C@H]1C
25 | inactive | C[C@@H]1CN([C@H](C)CO)C(=O)c2cc(NS(=O)(=O)c3ccc(Cl)cc3)ccc2O[C@H]1CN(C)S(=O)(=O)c1ccc(Cl)cc1
26 | inactive | C[C@@H]1CN([C@H](C)CO)S(=O)(=O)c2ccc(C3=CCCCC3)cc2O[C@@H]1CN(C)C(=O)Nc1ccc2c(c1)OCO2
